Bioassay records deposited in PubChem BioAssay by several laboratories.
Sampled rows, rich in hits. Any-hit rate of the full collection: about 1.1%.
TNAP inh hi DEA: human TNAP enzyme inhibitors, primary screen, biochemical, luminescent, high phosphate acceptor level, uHTS. actives 0.03% (n = 200,000). Alkaline phosphatase, tissue-nonspecific isozyme (Homo sapiens), P05186. purified TNAP, CDP-star luminescence, 1 M DEA. inhibition, % at 20 µM;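 active = over 50% inhibition of tissue-nonspecific alkaline phosphatase at 20 µM in the single-dose screen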;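 also: plate controls were DMSO wells for no effect and EDTA-quenched wells as full inhibition for full effect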
S1P4 antagonist: S1P4 receptor antagonists, primary screen, cell-based; Sphingosine 1-phosphate receptor 4 (Homo sapiens), O95977; S1P4-expressing cells, antagonist mode, reporter read-out; inhibition, % at 4.98 µM; actives 0.26% (n = 220,000); AID 1510, 2009; in the data active = inhibition above about 29%;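 also: 0% = wells stimulated with agonist and 100% = vehicle wells without agonist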
Target sequence (O95977 whole entry, looked up): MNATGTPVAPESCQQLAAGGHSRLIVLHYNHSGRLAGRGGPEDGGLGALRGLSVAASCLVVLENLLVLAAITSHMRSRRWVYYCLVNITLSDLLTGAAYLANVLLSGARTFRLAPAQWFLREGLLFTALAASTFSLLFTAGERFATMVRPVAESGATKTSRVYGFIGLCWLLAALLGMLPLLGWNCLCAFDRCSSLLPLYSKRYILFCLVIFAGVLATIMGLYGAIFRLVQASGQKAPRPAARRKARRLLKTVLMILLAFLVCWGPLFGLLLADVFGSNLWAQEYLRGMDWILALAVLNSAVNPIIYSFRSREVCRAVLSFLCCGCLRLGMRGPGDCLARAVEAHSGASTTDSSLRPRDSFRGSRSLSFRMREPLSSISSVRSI
S1P4 ag: S1P4 receptor agonists, primary screen, cell-based; activation, % at 4.98 µM; Sphingosine 1-phosphate receptor 4 (Homo sapiens), O95977; S1P4-expressing cell line, agonist reporter assay; AID 1509, 2009; actives 0.35% (n = 220,000); in the data active = activation above about 11%;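 also: 0% = DMSO vehicle and 100% = reference agonist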
TNAP act hi DEA: TNAP activators at high phosphate acceptor level, primary screen, biochemical, luminescence, uHTS. Alkaline phosphatase, tissue-nonspecific isozyme (Homo sapiens), P05186. purified TNAP, CDP-star luminescence, 1 M DEA, 30 min; hits give high values; 0 = EDTA background, 1 = DMSO-only activity. activation factor at 20 µM. 200,000 tested, under 10 active;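 active = activation factor at least 2 at 20 µM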
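Control set: EDTA negative control, DMSO positive control / Assay system: human TNAP / Quantity: TNAP 1/800 final / Evaluation: TNAP activation factor scaled between EDTA and DMSO control wells / Measured by: luminescent substrate turnover signal / Compound dosing: one dose, 20 µM / Times: 30 min enzyme reaction at room temperature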
S1P3 antagonist: S1P3 receptor antagonists, primary screen, cell-based; Sphingosine 1-phosphate receptor 3 (Homo sapiens), Q99500; CHO S1P3 NFAT-BLA reporter, FRET fluorescence, antagonist mode; inhibition, % at 4.98 µM; actives 0.27% (n = 170,000);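 active = inhibition above the plate cutoff, the mean inhibition of test wells on that plate plus 3 SD, cut at about 28% in these data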;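 also: cells challenged with S1P at its EC80 of 0.8 µM; blue over green emission ratio from cleaved BLA substrate after 4 h stimulation; 0% = S1P-stimulated wells and 100% = unstimulated DMSO-only wells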
TNAP inh no acc: human TNAP enzyme inhibitors, primary screen, biochemical, luminescent, no phosphate acceptor, uHTS; Alkaline phosphatase, tissue-nonspecific isozyme (Homo sapiens), P05186; purified TNAP, CDP-star luminescence, 30 min; inhibition, % at 20 µM; actives 0.26% (n = 200,000); AID 1012, 2008;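 active = tissue-nonspecific alkaline phosphatase inhibition above about 50% at 20 µM in the single-dose screen, limit read from the data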;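 also: 0% = DMSO negative control and 100% = EDTA positive control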
* hit, by the source's call; nt = no result shown.

SMILES	TNAP inh hi DEA	S1P4 antagonist	S1P4 ag	TNAP act hi DEA	S1P3 antagonist	TNAP inh no acc
N#Cc1c(NC(=O)CSc2nnc(-c3ccncc3)n2CC2CCCO2)sc2c1CCCC2 (configuration not stated)	51*	4	1	0.5	12	29
CC(C)Cc1nnc(NC(=O)CCC(=O)Nc2ccc(F)cc2)s1	-1	1	-1	1	nt	51*
Cc1nc2sccn2c(=O)c1CCN1CCC(=C(c2ccc(F)cc2)c2ccc(F)cc2)CC1	5	-1	0	1	-2	0
CCOC(=O)C1(CC2CCCCO2)CCN(Cc2cn[nH]c2-c2cccc(F)c2)CC1 (configuration not stated)	-2	4	5	1	8	6
COc1cc(/C=C/c2sc3ccccc3[n+]2CCCS(=O)(=O)[O-])ccc1O	57*	3	0	0.4	-5	55*
COc1ccc(NC(=O)CSc2nnc(C3CCCCC3)n2N)cc1	nt	5	0	nt	-2	nt
Cc1cc(C(=O)OCC(=O)Nc2c(F)cccc2F)c(C)n1-c1ccccc1	-13	-11	0	1.1	-37	-18
O=C1/C(=C/c2ccc(O)c(O)c2)SC(=S)N1Nc1ccccc1	88*	2	0	0.1	-4	94*
Cn1c(Cn2c(=O)sc3ccccc32)nnc1SCC(=O)Nc1ccccc1F	-1	-12	0	1	99*	-9
CC(=O)OCC1(C)CN(c2ccccc2)N(C(C)=O)C1=O (configuration not stated)	3	8	-1	1	-12	-7
Cc1ccc(OCC(=O)NC(=S)Nc2ccc3c4c(cccc24)CC3)cc1	-2	2	0	1	3	-6
Cc1ccc(S(=O)(=O)Oc2ccc(C(c3c(C)[nH][nH]c3=O)c3c(C)[nH][nH]c3=O)cc2)cc1	61*	-21	0	0.4	nt	-8
CCCCc1nc(SCC(=O)Nc2ccc(S(N)(=O)=O)cc2)n[nH]1	-1	10	1	1	-15	60*
COc1ccccc1C(=O)Nc1ccc2c(c1)nc1n2CCSC1	2	-8	0	1	-4	68*
COc1ccc(CCNC(=O)c2cc3c(C)nccc3[nH]c2=O)cc1OC	-7	-26	1	1.1	7	-6
COc1ccc(-c2cnnc(N/N=C/c3ccc(O)c(O)c3)n2)cc1	36	-2	2	0.6	12	56*
Cc1ccnc2nc(C(=O)OCC(=O)NC(=O)NCc3ccco3)nn12	0	-26	2	1	2	-10
O=C(COC(=O)Cc1ccccc1[N+](=O)[O-])NCC1CCCCC1	-1	-20	0	1	2	0
COc1ccc(NC(C)c2cc(Cl)ccc2O)cc1 (configuration not stated)	-4	3	-2	1	63*	-10
O=C1N(CN2CCN(Cc3ccccc3)CC2)c2ccccc2C12OCCCO2	-6	-5	-2	1.1	-2	-8
Cc1nc2ccc(NC(=O)c3ccc(Cl)s3)cc2s1	-8	-7	-3	1.1	56*	-22
O=C(CSc1n[nH]c(-c2ccccc2)n1)NCc1cccc(C(=O)O)c1	-5	-7	0	1	-3	70*
O=C(O)c1cccc(CSc2n[nH]c(-c3ccc(Cl)cc3Cl)n2)c1	4	-4	-1	1	-15	96*
COc1cc(-c2cc(=O)c3c(O)c(OC)c(OC)c(O)c3o2)ccc1O	5	6	1	0.9	-2	64*
CCOc1ccc(CN2C(=O)CC(=O)N(S(=O)(=O)c3ccc(OCC)cc3)C2=O)cc1	nt	-6	1	nt	-3	nt
SMILES	TNAP inh hi DEA	S1P4 antagonist	S1P4 ag	TNAP act hi DEA	S1P3 antagonist	TNAP inh no acc
Cc1ccc(N(CC(=O)NCc2ccc(F)cc2)C(=O)c2csnn2)cc1C	-5	3	-1	1.1	-4	-11
CCOc1ccc(N2CC(C(=O)NC3=NCCS3)CC2=O)cc1 (configuration not stated)	-6	-2	-1	1.1	-12	-11
N#CC1=C(N)Oc2cc3c(cc2C1c1ccc(Cl)cc1)OCO3 (configuration not stated)	-1	-1	0	1	72*	-8
CN(C)c1ccc(-c2nnn(CC(=O)NCc3ccc4c(c3)OCO4)n2)cc1	-6	10	-1	1.1	-4	-17
Clc1ccc(OCCN2CCN(c3ncnc4sccc34)CC2)cc1	-4	-15	-2	1	64*	-6
CN(C)c1ccc(/C=C2\CCC/C(=C\c3ccccc3)C2=O)cc1	20	-10	2	0.8	5	10
COc1cccc(CNc2ccc(F)c(Cl)c2)c1O	nt	2	1	nt	1	nt
O=C(CSc1n[nH]c(-c2ccccc2)n1)c1ccc(O)c(O)c1	-2	-6	-2	1	6	68*
CC(=O)N1c2ccccc2N2C(c3c(C)c(C)cc(C)c3C)=NON12	-4	-25	2	1	6	-7
O=C1CC2C(=O)NCCN2C(=NC(=O)c2ccc(Cl)cc2)N1 (configuration not stated)	-5	5	1	1	-6	-12
COCCSc1ccccc1C(=O)N1CCCC1	1	-12	1	1	-8	-4
CN1/C(=C\C=C2/SC(=S)NC2=O)C(C)(C)c2ccccc21	51*	-11	-1	0.5	-4	41
CCCOc1ccc(/C(O)=C2/C(=O)C(=O)N(CCN(C)C)C2c2ccncc2)cc1 (configuration not stated)	nt	-3	36*	nt	nt	nt
Cc1ccc(NC(=O)CSc2cccc[n+]2[O-])c([N+](=O)[O-])c1	-2	0	2	1	-9	-7
O=C(Cc1cccs1)Nc1ccon1	1	1	1	1	94*	11
CCCCCCCCCOC(=O)C[n+]1csc(CCO)c1C	-1	-8	-2	1	nt	61*
COc1ccc(/C(C)=N/NC(=O)c2sccc2-n2cccc2)cc1	-2	0	0	1	-3	-10
CCn1c(SCC(=O)c2ccc(O)c(O)c2)nnc1-c1ccc(C)cc1	6	-26	1	0.9	nt	53*
S=C(Nc1ccc2[nH]ccc2c1)NC1CCCCC1	nt	4	-2	nt	-10	nt
CC(C)CC(=O)Nc1ccc2oc(-c3cccnc3)nc2c1	-2	4	-1	1	-42	-13
Cc1cccc2cc(C3CC(c4cccs4)=NN3S(C)(=O)=O)c(Cl)nc12 (configuration not stated)	nt	10	2	nt	-10	nt
Nc1cccc2c1C(=O)N(c1ccccc1)C2=O	nt	nt	nt	nt	93*	nt
COc1ccc(NC(=O)c2cnc3sccn3c2=O)cc1	-4	-5	1	1	-36	-14
